From article PMC4317336 (Journal of controlled release : official journal of the …, 2013)

The substances below were run on tumor biopsies from stage IV NB patients (assay: phage overlay binding assay on tumor biopsies from NB patients). Conditions: human NB sections, compared with Mallory Trichrome histology.
Procedure, shortened: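 Frozen sections (5 μm) from stage IV NB patient tumors in OCT, fixed 10 min at room temperature in 4% paraformaldehyde/PBS, washed twice in PBS, and blocked with serum-free protein block. Sections overlaid 1 h at 4°C with 10⁸ T.U./μl of each phage clone; insertless Fd-Tet phage as negative control. Bound phage detected with anti-bacteriophage antibody plus HRP polymer, then hematoxylin counterstain.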

Row | Substance | tumor component preferentially bound
1 | WSWPREL [Phage #8] | preferentially bind to non-epithelial tumor components
2 | ALAAHKL [Phage #10] | preferentially bind to non-epithelial tumor components
3 | HSYWLSR [Phage #5] | preferentially bind to non-epithelial tumor components
4 | YEGLISR [Phage #1] | preferentially bind to non-epithelial tumor components
5 | KSFFLSH [Phage #14] | widely recognizes the whole NB masses
